Results reported in ChEMBL document CHEMBL1129265, “Synthesis and characterization of pseudopeptide bradykinin B2 receptor antagonists containing the 1,3,8-triazaspiro[4.5]decan-4-one ring system” (J Med Chem, 1996).

Columns and labels:
B2 bradykinin receptor = target: T1, B2 bradykinin receptor (Homo sapiens, UniProt P30411); assay: Affinity to human Bradykinin receptor B2 in CHO cell membranes determined by displacement of [3H]-NPC 17731
T1 sequence (P30411 whole entry): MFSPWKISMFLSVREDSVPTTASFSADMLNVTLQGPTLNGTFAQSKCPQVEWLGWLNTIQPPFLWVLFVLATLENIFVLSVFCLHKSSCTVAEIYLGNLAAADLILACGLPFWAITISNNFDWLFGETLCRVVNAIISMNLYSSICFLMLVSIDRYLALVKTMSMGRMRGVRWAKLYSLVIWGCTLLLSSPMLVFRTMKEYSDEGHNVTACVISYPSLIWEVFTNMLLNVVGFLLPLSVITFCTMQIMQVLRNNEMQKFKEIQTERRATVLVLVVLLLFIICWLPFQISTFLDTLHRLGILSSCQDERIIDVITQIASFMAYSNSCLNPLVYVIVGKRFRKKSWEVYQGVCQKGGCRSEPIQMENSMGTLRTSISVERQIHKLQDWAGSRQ
Outline: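 Membranes from CHO/K cells transfected with human B2 receptor, grown in Ham's F12 with 10% FBS and 500 ug/mL G418. Buffer: 25 mM TES, 1 mM 1,10-phenanthroline, pH 6.8, with bacitracin and 0.1% BSA. Competition versus [3H]NPC-17731, 15 pM final. 1 uM bradykinin defines nonspecific binding. 90 min at 25 °C, then filtration on PEI-soaked GF/B and scintillation counting. n=3.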

Rattus norvegicus = species: Rattus norvegicus; assay: Pharmacological profile in bradykinin induced assay in rats ([…] in rats); assay type: functional
Outline: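 Anesthetized Sprague–Dawley rats, carotid mean arterial pressure, jugular iv dosing, tracheotomy. After 30 min stabilization, three bradykinin injections (12 ug/kg iv, 5 min apart) set baseline hypotension. Test agent is given iv 10–15 min later, followed 5 min after by bradykinin challenge. Successive increasing doses give a cumulative dose–response; ED50 reported, n=4.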

Oryctolagus cuniculus = species: Oryctolagus cuniculus; assay: Pharmacological profile in bradykinin induced assay in rabbits ([…]); assay type: functional
Outline: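 Male New Zealand white rabbits, 1.5–2.0 kg, acepromazine premedicated, pentobarbital anesthetized. Carotid catheter records mean arterial pressure continuously. Three bolus bradykinin doses (1 ug/kg iv) set baseline. Antagonist in saline is then given iv at rising doses (0.03–1000 ug/kg), each followed after 5 min by a bradykinin bolus. Percent inhibition of hypotension per animal; ED50 by probit; n=4.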

Row | SMILES | Ki (B2 bradykinin receptor) | ED50 (Rattus norvegicus) | ED50 (Oryctolagus cuniculus)
1 | CC(=O)CN1CN(CCc2ccccc2)C2(CCN(C)CC2)C1=O | 0.15 nM | – | –
2 | CCCN1CN(CC(C)=O)C(=O)C12CCN(C)CC2 | 27 nM | – | –
3 | CC(=O)CN1CN(c2ccccc2)C2(CCN(C)CC2)C1=O | 7.7 nM | 0.4 mg/kg | 0.0221 mg/kg
4 | CC(=O)CN1CN(C2CCCCC2)C2(CCN(C)CC2)C1=O | 0.57 nM | 0.6 mg/kg | 0.0086 mg/kg
5 | CC(=O)CN1CN(c2ccc(C)cc2)C2(CCN(C)CC2)C1=O | 6.3 nM | – | –
6 | CC(=O)CN1CN(CC2CCCCC2)C2(CCN(C)CC2)C1=O | 6.8 nM | – | –
